High-throughput results (PubChem BioAssay)
Scp-1 inhibitor: Scp-1 (human) phosphatase inhibition. Q9GZU7. Recombinant Scp1, phosphopeptide, malachite green phosphate absorbance. inhibition, % at 20 µM. 0.88% of 340,000 active;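 active means inhibition above about 50% at 20 µM, limit read from the data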;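 further: plate controls were DMSO wells with enzyme for no effect and wells lacking enzyme for full effect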
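System: SCP-1 catalytic domain; Reagent: Phospho 17-mer peptide substrate; Doses: one concentration, 20 µM, with 1.0% DMSO; Incubation: 45 min room-temperature reaction, 5 min colour, 30 min stabiliser; Signal: Phosphate-binding colour reagent, absorbance read at 630 nm.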
Rpn11 block: blocks the human proteasome subunit Rpn11; O00487; human 26S proteasome, Ub4-pepOG fluorescence polarization; 20S core pre-blocked with epoxomicin; AID 588493; 0.59% of 360,000 active; inhibition, % at 20 µM;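 active means inhibition at 20 µM, scaled to each plate's controls, above about 33%, limit read from the data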
DNMT1 inh: blocks human DNA methyltransferase DNMT1. P26358. DNMT1 molecular beacon, Hinp1I cleavage, fluorescence. inhibition (reported as % activation of signal), % at 10 µM. 0.83% of 360,000 active. AID 588458; in the data active means inhibition above about 50%
Target sequence (P26358 504-1616 limits assumed): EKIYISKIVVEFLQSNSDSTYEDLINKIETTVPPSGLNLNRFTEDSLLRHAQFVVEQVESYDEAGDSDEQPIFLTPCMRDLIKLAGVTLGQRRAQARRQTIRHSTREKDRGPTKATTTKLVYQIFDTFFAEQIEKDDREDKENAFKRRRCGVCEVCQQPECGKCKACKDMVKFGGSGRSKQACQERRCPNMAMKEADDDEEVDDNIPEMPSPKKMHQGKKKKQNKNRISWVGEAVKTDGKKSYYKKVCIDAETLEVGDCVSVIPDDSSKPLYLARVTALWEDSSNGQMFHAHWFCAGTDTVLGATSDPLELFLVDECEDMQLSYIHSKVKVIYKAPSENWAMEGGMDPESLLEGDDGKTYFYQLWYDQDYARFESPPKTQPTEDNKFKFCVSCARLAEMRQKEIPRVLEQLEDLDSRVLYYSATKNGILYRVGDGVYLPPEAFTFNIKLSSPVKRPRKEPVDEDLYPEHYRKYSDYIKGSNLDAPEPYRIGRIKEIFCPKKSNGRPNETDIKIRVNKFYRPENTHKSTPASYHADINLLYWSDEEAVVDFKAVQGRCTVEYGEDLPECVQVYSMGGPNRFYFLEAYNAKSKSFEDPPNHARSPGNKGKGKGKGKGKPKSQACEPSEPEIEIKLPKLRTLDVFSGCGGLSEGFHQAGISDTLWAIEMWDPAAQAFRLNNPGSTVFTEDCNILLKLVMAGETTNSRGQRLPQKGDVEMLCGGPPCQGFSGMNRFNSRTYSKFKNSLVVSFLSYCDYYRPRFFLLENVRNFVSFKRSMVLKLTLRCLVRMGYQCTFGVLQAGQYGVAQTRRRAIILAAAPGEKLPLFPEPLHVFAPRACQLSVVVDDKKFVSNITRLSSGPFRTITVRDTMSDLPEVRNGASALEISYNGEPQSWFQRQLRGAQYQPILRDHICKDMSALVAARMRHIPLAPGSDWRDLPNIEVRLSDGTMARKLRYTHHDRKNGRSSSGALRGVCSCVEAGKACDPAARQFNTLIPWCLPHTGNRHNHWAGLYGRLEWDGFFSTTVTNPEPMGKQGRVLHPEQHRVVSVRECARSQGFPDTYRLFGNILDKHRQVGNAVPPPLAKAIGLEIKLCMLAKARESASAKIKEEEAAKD
LMPTP inh: blocks human LMPTP phosphatase; P24666; 0.22% of 360,000 active; recombinant LMPTP-A, OMFP fluorogenic substrate, fluorescence intensity; AID 651560; inhibition, % at 20 µM;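 active means compounds that cut the enzyme signal by at least half of the control window in the single-dose screen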;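 further: plate controls were DMSO wells with enzyme plus substrate for no effect and substrate without enzyme for full effect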
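Assay system: LMPTP-A phosphatase enzyme | Input: 0.625 nM enzyme | Also added: Fluorogenic phosphatase substrate OMFP at 400 µM final | Compound dosing: One test concentration per compound, 20 µM, with 3% DMSO overall | Schedule: 50 min enzyme reaction at room temperature, protected from light | Signal: Fluorescence intensity | Benchmarks: no-enzyme and uninhibited controls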
STEP inh: inhibitors of human striatal-enriched phosphatase STEP. AID 588621. recombinant STEP, OMFP fluorogenic substrate, fluorescence. inhibition, % at 20 µM. P54829. 0.25% of 360,000 active;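 active means inhibition at 20 µM, scaled per plate between control wells, above about 37%, limit read from the data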;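 further: 0% = DMSO with enzyme and substrate and 100% = substrate only without enzyme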
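medium = Bis-Tris buffer pH 6.0, 2.5 mM DTT, 0.005% Tween 20 | test system = STEP (striatal-enriched tyrosine phosphatase) enzyme, cell-free | measure = normalized % inhibition | compound dosing = 20 µM, 1% DMSO | also added = 25 µM OMFP | schedule = reaction 20 min, ambient temperature | measured by = fluorescence read at 480 nm ex / 540 nm em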
Scp1 confirm: confirmation of human Scp-1 phosphatase inhibitors | shares compounds with Scp-1 inhibitor | recombinant SCP-1 catalytic domain, phosphate release, malachite green absorbance | inhibition, % at 20 µM | 61% of 2,500 active | AID 540281;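 further: plate controls were DMSO with enzyme for no effect and buffer wells lacking enzyme for full effect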
MG interference: counter-screen for Scp-1 inhibitors: colorimetric interference; Colorimetric interference counterscreen, malachite green absorbance 630 nm; apparent inhibition (interference), % at 20 µM; shares compounds with Scp-1 inhibitor; AID 540313; 2,500 tested, under 10 active;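 further: compounds added after enzyme reaction finished so only phosphate colour detection is probed; plate controls were DMSO wells with completed Scp-1 reaction for no effect and substrate wells lacking enzyme for full effect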
Scp-1 Tm shift: Scp-1 (human) binding by thermal shift; 25% of 1,500 active; thermal shift relative to vanadate control, % at 40 µM; shares compounds with Scp-1 inhibitor; AID 540329; Recombinant SCP1, Sypro Orange thermal shift Tm;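 active means substances whose mean melting-temperature shift, as a percentage of the reference inhibitor's shift, reaches about 5.3%, limit read from the data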;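 further: 0% = Tm of DMSO wells and 100% = Tm with sodium orthovanadate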
Starred values were filed as active, the others as inactive; . = no result shown. Sampled rows, rich in hits. Any-hit rate of the full collection: about 2%.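 How the source made its calls, unless noted: active means inhibition of at least 30% at 20 µM; inactive means the rest.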

SMILES	Scp-1 inhibitor	Rpn11 block	DNMT1 inh	LMPTP inh	STEP inh	Scp1 confirm	MG interference	others
C[n+]1ccccc1Nc1cc([N+](=O)[O-])ccc1N	69*	-8	0	0	0	87*	-16	Scp-1 Tm shift=0
O=C(CCS(=O)(=O)c1ccc(Br)cc1)N1CCN(c2ccccc2)CC1	15	-9	28	-1	2	.	.
Nc1ccc2nc(CCCCCCc3nc4ccc(N)cc4[nH]3)[nH]c2c1	14	3	-15	68*	3	.	.
Cc1cccc(NC(=O)CCc2nc3sc4c(c3c(=O)[nH]2)CCCC4)c1	4	3	4	0	-2	.	.
COCCNC(=O)C1(C)CCCN(C(=O)c2ccccc2)C1 (stereo unspecified)	.	-3	5	-2	1	.	.
Cc1c(C(=O)O)oc2ccc(S(=O)(=O)NCCC3=CCCCC3)cc12	52*	-1	-1	1	-1	1	-4
CC[N+](C)(CC)CC(=O)OCC1C(C)C=C(C)CC1C (stereo unspecified)	56*	2	-1	0	0	-3	-13
O=C(N/N=C/c1cc2c(cc1Br)OCO2)c1cc2ccccc2o1	58*	6	0	3	2	25	-3
C[C@@H]1CN([C@H](C)CO)C(=O)c2cc(C3=CCCCC3)cnc2O[C@@H]1CN(C)Cc1ccccc1C(=O)O	.	2	-1	-6	2	.	.
NS(=O)(=O)c1ccc(CCNC(=O)c2ccc(Cl)s2)cc1	-5	-12	1	0	-1	.	.
C[C@H](CO)N1C[C@H](C)[C@@H](CN(C)C(=O)Nc2ccc(C(F)(F)F)cc2)Oc2ccc(NS(=O)(=O)c3cn(C)cn3)cc2C1=O	73*	3	9	1	0	-15	-19
COc1cccc(NC(=O)C2CCCN(S(=O)(=O)c3cccc4cccnc34)C2)c1 (stereo unspecified)	86*	-1	-2	-1	2	5	-1
CC1(c2cccc(Br)c2)NC(=O)N(CC(=O)Nc2ccc(F)cc2)C1=O (stereo unspecified)	-8	7	-4	1	-2	.	.
O=C(CCCCCn1c(SCc2ccncc2)nc2ccccc2c1=O)NCc1ccco1	56*	-18	19	22	2	32*	-10	Scp-1 Tm shift=-13
O=C(N/N=C/C=C\c1ccco1)c1ccccn1	52*	7	21	3	1	39*	-7	Scp-1 Tm shift=5
O=C(CCS(=O)(=O)c1ccc(Br)cc1)NC1CCCCCC1	70*	-1	46	-2	6	69*	-10	Scp-1 Tm shift=-19
O=C(Nc1ccc(Cl)cc1)OCc1cn(-c2ccc(Cl)cc2)nn1	84*	-1	9	0	-3	-11	-21
Oc1ccc(Nc2nc(-c3ccccc3)nc3ccccc23)cc1	-3	-2	1	20	-1	.	.
C[n+]1cccc(/C=N/NC(=O)CC23CC4CC(CC(C4)C2)C3)c1	83*	-7	4	-2	-5	-22	-21
Cc1ccc(S(=O)(=O)N(C)C[C@@H]2Oc3ccc(NS(=O)(=O)c4ccccc4)cc3CC(=O)N([C@@H](C)CO)C[C@H]2C)cc1	50*	3	-3	0	1	11	9
CCCCN(C(=O)C1CC(=O)N(Cc2ccc(C)cc2)C1)c1c(N)n(CC(C)C)c(=O)[nH]c1=O (stereo unspecified)	-7	1	0	-1	-2	-11	-6
CCCCNC(=O)c1nc(C2CCN(S(=O)(=O)c3c(F)cccc3F)CC2)oc1-c1ccccc1	.	7	-13	6	3	.	.
O=C(Cn1ccc(NC(=O)OCc2ccccc2)nc1=O)NCc1ccc2[nH]ccc2c1	4	-10	-2	1	-2	-1	0
O=C1OC(/C=C/c2ccccc2)=NC/1=C/C=C/c1ccccc1	70*	1	13	-1	7	13	-3
Cc1ccc(S(=O)(=O)CCC(=O)NCc2ccccc2)cc1	-10	-4	8	-3	-1	.	.
CO[C@H]1O[C@H](CBr)[C@@H](OC(=O)c2ccccc2)[C@H](O)[C@H]1O	0	-11	7	-1	0	.	.
